In ChEMBL document CHEMBL1143260, “Substrate specificity and screening of the integral membrane protease Pla” (Bioorg Med Chem Lett, 2008):
Activity calls are given as the source filed them. The rule behind the calls is not given here. Residues, ends and D or L forms follow the SMILES beside them. *: point of attachment. X1 = CN(C)c1ccc(/N=N/c2ccc(C(=O)*)cc2)cc1; EDANS = O=S(=O)(O)c1cccc2c(NCCN*)cccc12

Legend:
[1] = target: Tissue-type plasminogen activator (Homo sapiens) (UniProt P00750); assay: Inhibition of recombinant plasminogen activator assessed as conversion of plasminogen to plasmin in fibrinolytic assay
Summary of the method: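 Fibrin plate functional assay: purified Pla was pre-incubated with the peptide, dissolved in DMSO or water and tested in 2-fold dilutions. Samples were spotted onto an opalescent fibrin film containing plasminogen. No-peptide spots served as controls.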

[2] = target: Tissue-type plasminogen activator (Homo sapiens) (UniProt P00750); assay: Hydrolysis activity of plasminogen activator by LC-MS analysis
Summary of the method: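 Peptides were incubated with Pla, and the reaction mixtures were analysed by LC-MS. Cleavage was assigned from product retention time and mass, for example a DABCYL-Arg-OH fragment.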

[3] = target: T1, Plasminogen activator (Yersinia pestis) (UniProt P17811); assay: Inhibition of plasminogen activator in Yersinia pestis by fluorometric assay
T1 sequence (whole entry): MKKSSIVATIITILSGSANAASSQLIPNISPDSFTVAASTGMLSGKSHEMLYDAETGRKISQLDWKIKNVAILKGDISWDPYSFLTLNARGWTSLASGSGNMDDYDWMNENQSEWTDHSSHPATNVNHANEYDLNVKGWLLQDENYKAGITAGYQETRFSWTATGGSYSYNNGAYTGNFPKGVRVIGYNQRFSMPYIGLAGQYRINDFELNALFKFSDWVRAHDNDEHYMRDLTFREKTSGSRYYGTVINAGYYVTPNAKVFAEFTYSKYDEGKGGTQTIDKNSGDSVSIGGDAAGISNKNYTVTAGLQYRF

[4] = target: Urokinase-type plasminogen activator (Homo sapiens) (UniProt P00749); assay: Inhibition of urokinase-type plasminogen activator
[5] = target: T1, Plasminogen activator (Yersinia pestis); assay: Inhibition of plasminogen activator in Yersinia pestis assessed as conversion of plasminogen to plasmin in fibrinolytic assay
Summary of the method: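 Fibrin plate assay. Purified recombinant Pla was pre-incubated with the peptide in 2-fold dilutions (dissolved in DMSO or water), then spotted onto an opalescent fibrin film. Pla converts plasminogen to plasmin, and fibrinolysis appears as a clear spot. Inhibition was judged against spots with no peptide added.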

[6] = target: Tissue-type plasminogen activator (Homo sapiens) (UniProt P00750); assay: Inhibition of purified recombinant plasminogen activator by fluorometric assay

Tissue-type plasminogen activator (Homo sapiens), sequence (P00750 36-562 limits assumed): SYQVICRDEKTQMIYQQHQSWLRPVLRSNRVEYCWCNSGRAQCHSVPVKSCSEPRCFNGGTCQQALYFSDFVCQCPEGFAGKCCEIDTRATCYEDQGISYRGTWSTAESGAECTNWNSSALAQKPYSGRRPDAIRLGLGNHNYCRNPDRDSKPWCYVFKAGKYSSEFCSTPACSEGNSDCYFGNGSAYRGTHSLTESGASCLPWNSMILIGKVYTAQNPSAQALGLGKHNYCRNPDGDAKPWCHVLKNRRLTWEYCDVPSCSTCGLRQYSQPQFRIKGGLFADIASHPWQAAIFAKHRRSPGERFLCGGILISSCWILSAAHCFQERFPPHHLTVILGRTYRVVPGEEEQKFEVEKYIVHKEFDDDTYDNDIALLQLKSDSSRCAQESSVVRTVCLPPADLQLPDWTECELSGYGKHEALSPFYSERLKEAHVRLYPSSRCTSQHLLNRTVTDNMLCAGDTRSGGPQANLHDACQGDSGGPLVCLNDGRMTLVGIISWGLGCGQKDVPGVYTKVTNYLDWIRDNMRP

| SMILES | Activity [1] | Activity [2] | Activity [3] | Activity [4] | Activity [5] | Activity [6] |
| --- | --- | --- | --- | --- | --- | --- |
| CC[C@H](C)[C@H](NC(=O)[C@H](CCCNC(=N)N)NC(=O)[C@H](CCCNC(=N)N)NC(=O)c1ccc(/N=N/c2ccc(N(C)C)cc2)cc1)C(=O)NCCNc1cccc2c(S(=O)(=O)O)cccc12 | Active | Active |  |  |  |  |
| CC[C@H](C)[C@H](NC(=O)[C@H](CCCNC(=N)N)NC(=O)[C@H](CCCNC(=N)N)NC(=O)c1ccc(/N=N/c2ccc(N(C)C)cc2)cc1)C(=O)O | inactive | Active |  |  |  |  |
| CN(C)c1ccc(/N=N/c2ccc(C(=O)N[C@@H](CCCNC(=N)N)C(=O)N[C@@H](CCCNC(=N)N)C(=O)O)cc2)cc1 | inactive | inactive |  |  |  |  |
| CC[C@H](C)[C@H](NC(=O)[C@H](CCCNC(=N)N)NC(=O)[C@H](CCCNC(=N)N)NC(=O)c1ccc(/N=N/c2ccc(N(C)C)cc2)cc1)C(=O)N[C@@H](CC(=O)O)C(=O)NCCNc1cccc2c(S(=O)(=O)O)cccc12 (X1-RRID-{EDANS}) | Active | Active |  |  |  |  |
| CC[C@H](C)[C@H](NC(=O)[C@H](CCCNC(=N)N)NC(=O)[C@H](CCCNC(=N)N)NC(=O)c1ccc(/N=N/c2ccc(N(C)C)cc2)cc1)C(=O)N[C@@H](CC(N)=O)C(=O)O (X1-RRIN-OH) | inactive | Active |  |  |  |  |
| CC[C@H](C)[C@H](NC(=O)[C@H](CCCNC(=N)N)NC(=O)[C@H](CCCNC(=N)N)NC(=O)c1ccc(/N=N/c2ccc(N(C)C)cc2)cc1)C(=O)N[C@@H](CC(N)=O)C(=O)N[C@@H](CCCNC(=N)N)C(=O)O (X1-RRINR-OH) | inactive | Active |  |  |  |  |
| CC[C@H](C)[C@H](NC(=O)[C@H](CCCNC(=N)N)NC(=O)[C@H](CCCNC(=N)N)NC(=O)c1ccc(/N=N/c2ccc(N(C)C)cc2)cc1)C(=O)N[C@@H](CC(N)=O)C(=O)N[C@@H](CCCNC(=N)N)C(=O)N[C@@H](CCC(=O)NCCNc1cccc2c(S(=O)(=O)O)cccc12)C(N)=O (X1-RRINRE(EDANS)-NH2) | Active | Active | Active | inactive | Active | Active |
| CC[C@H](C)[C@H](NC(=O)[C@H](CCCNC(=N)N)NC(=O)[C@H](CCCNC(=N)N)NC(=O)c1ccc(/N=N/c2ccc(N(C)C)cc2)cc1)C(=O)N[C@@H](CC(N)=O)C(=O)N[C@@H](CCCNC(=N)N)C(=O)N[C@@H](CCC(=O)O)C(=O)NCCNc1cccc2c(S(=O)(=O)O)cccc12 (X1-RRINRE-{EDANS}) | Active | Active |  |  |  |  |
